Calls of active or inactive are those of the source. No cut-off for these calls is given here.
Assays:
[1] = target: T1, Macrophage migration inhibitory factor (Homo sapiens) (UniProt P14174); experiment: Inhibition of recombinant His-tagged MIF tautomerase activity (unknown origin) at 25 uM using 4-HPP as substrate relative to control
T1 sequence (whole entry): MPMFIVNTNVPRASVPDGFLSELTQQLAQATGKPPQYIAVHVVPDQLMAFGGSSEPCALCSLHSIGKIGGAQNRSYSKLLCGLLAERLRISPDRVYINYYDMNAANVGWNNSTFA
How it was run: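 Single-point screen at final inhibitor 25 µM in 5% DMSO (from 10 mM DMSO stocks diluted in 0.4 M boric acid pH 6.2). MIF final 340 nM; reaction started with 4-HPP (final 0.5 mM; pre-equilibrated overnight in 50 mM ammonium acetate pH 6.0). Absorbance at 306 nm followed over time. Vehicle control 5% DMSO; no-MIF negative control. Mean of at least 2 independent experiments.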

[2] = target: T2, Macrophage migration inhibitory factor (Homo sapiens, UniProt P14174); experiment: Inhibition of recombinant His-tagged MIF tautomerase activity (unknown origin) using 4-HPP as substrate
T2 sequence (P14174 whole entry): T1 sequence (whole entry)

[3] = target: T1, Macrophage migration inhibitory factor (Homo sapiens); experiment: (§1) Inhibition of recombinant His-tagged MIF tautomerase activity (unknown origin) using 4-HPP as substrate pretreated for 40 mins followed by substrate addition
How it was run: (§2)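 Time-dependence test: inhibitor (125–0 µM, 1.6-fold series in 5% DMSO) preincubated with MIF (340 nM) for 2 or 40 min before 4-HPP was added (final 0.5 mM). IC50 curves were built from the 306 nm absorbance increase in boric acid pH 6.2, and the two preincubation times were compared.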

[4] = target: T1, Macrophage migration inhibitory factor (Homo sapiens); experiment: Time-dependent inhibition of recombinant His-tagged MIF tautomerase activity (unknown origin) using 4-HPP as substrate; how it was run: as §2
[5] = target: T1, Macrophage migration inhibitory factor (Homo sapiens); experiment: (§3) Inhibition of recombinant His-tagged MIF tautomerase activity (unknown origin) using 4-HPP as substrate pretreated for 2 mins followed by substrate addition; how it was run: as §2
[6] = target: T2, Macrophage migration inhibitory factor; experiment: as §1; how it was run: as §2
[7] = target: T1, Macrophage migration inhibitory factor (Homo sapiens); experiment: Reversible inhibition of recombinant His-tagged MIF tautomerase activity (unknown origin) assessed as recovery of enzyme activity at 125 uM using 4-HPP as substrate by substrate dilution method
How it was run: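 Jump-dilution: MIF (34 µM) was mixed with inhibitor (125 µM, 5% DMSO), then diluted 100-fold into 4-HPP (0.5 mM) in boric acid. Absorbance at 306 nm was plotted against time to follow activity recovery. The control was treated the same way with 5% DMSO and no inhibitor.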

[8] = target: T2, Macrophage migration inhibitory factor; experiment: as §3; how it was run: as §2

Row | SMILES | inhibition [1] [%] | also measured
1 | Cc1ccc2c(c1)C1CC(=O)N(CCc3c[nH]c4ccccc34)C(=O)C1=C(N)O2 (stereo not given) | 25 | –
2 | NC1=C2C(=O)N(CCc3c[nH]c4ccccc34)C(=O)CC2c2ccccc2O1 (stereo not given) | 15 | –
3 | Cc1ccc2c(c1)C1CC(=O)N(Cc3ccc(N)cc3)C(=O)C1=C(N)O2 (stereo not given) | 10 | –
4 | NC1=C2C(=O)N(CCc3ccc(Cl)cc3)C(=O)CC2c2ccccc2O1 (stereo not given) | 15 | –
5 | COCCN1C(=O)CC2C(=C(N)Oc3cc(C)ccc32)C1=O (stereo not given) | 0 | –
6 | COc1ccc2c(c1)OC(N)=C1C(=O)N(Cc3cccc4ccccc34)C(=O)CC12 (stereo not given) | 25 | –
7 | COc1ccc2c(c1)OC(N)=C1C(=O)N(CCc3cccs3)C(=O)CC12 (stereo not given) | 15 | –
8 | Cc1ccc2c(c1)OC(N)=C1C(=O)N(Cc3cccc4ccccc34)C(=O)CC12 (stereo not given) | 35 | –
9 | COc1ccc2c(c1)OC(N)=C1C(=O)N(CCO)C(=O)CC12 (stereo not given) | 0 | –
10 | CCOc1ccc2c(c1)OC(N)=C1C(=O)N(Cc3cccc4ccccc34)C(=O)CC12 (stereo not given) | 50 | –
11 | NC1=C2C(=O)N(Cc3ccncc3)C(=O)CC2c2ccc(OCc3ccc(Cl)cc3)cc2O1 (stereo not given) | 15 | –
12 | Cc1ccc2c(c1)C1CC(=O)N(Cc3ccco3)C(=O)C1=C(N)O2 (stereo not given) | 15 | –
13 | COCCCN1C(=O)CC2C(=C(N)Oc3cc(OC)ccc32)C1=O (stereo not given) | 0 | –
14 | CCOc1ccc2c(c1)OC(N)=C1C(=O)N(CCc3c[nH]c4ccccc34)C(=O)CC12 (stereo not given) | 10 | –
15 | NC1=C2C(=O)N(CCc3ccc(Cl)cc3)C(=O)CC2c2ccc(OCc3ccc(Cl)cc3)cc2O1 (stereo not given) | 80 | IC50 [2]: 13 µM
16 | CCOc1ccc2c(c1)OC(N)=C1C(=O)N(CC(C)C)C(=O)CC12 (stereo not given) | 10 | –
17 | COc1ccc2c(c1)OC(N)=C1C(=O)N(Cc3cccnc3)C(=O)CC12 (stereo not given) | 0 | –
18 | Cc1ccc2c(c1)C1CC(=O)N(CCO)C(=O)C1=C(N)O2 (stereo not given) | 0 | –
19 | COc1ccc2c(c1)OC(N)=C1C(=O)N(Cc3ccco3)C(=O)CC12 (stereo not given) | 0 | –

Row | SMILES | inhibition [1] [%] | also measured
20 | Cc1ccc2c(c1)OC(N)=C1C(=O)N(CCc3ccc(Cl)cc3)C(=O)CC12 (stereo not given) | 5 | –
21 | COc1ccc2c(c1)OC(N)=C1C(=O)N(CC(C)C)C(=O)CC12 (stereo not given) | 15 | –
22 | C#CCN1C(=O)CC2C(=C(N)Oc3cc(OC)ccc32)C1=O (stereo not given) | 0 | –
23 | Cc1ccc2c(c1)C1CC(=O)N(CC(C)C)C(=O)C1=C(N)O2 (stereo not given) | 0 | –
24 | Cc1ccc2c(c1)OC(N)=C1C(=O)N(CCc3ccc(Cl)cc3Cl)C(=O)CC12 (stereo not given) | 20 | –
25 | C=CCN1C(=O)CC2C(=C(N)Oc3cc(OCc4ccc(Cl)cc4)ccc32)C1=O (stereo not given) | 10 | –
26 | CCOCCN1C(=O)CC2C(=C(N)Oc3cc(OCc4ccc(Cl)cc4)ccc32)C1=O (stereo not given) | 10 | –
27 | CCOc1ccc2c(c1)OC(N)=C1C(=O)N(Cc3ccncc3)C(=O)CC12 (stereo not given) | 0 | –
28 | NC1=C2C(=O)N(CCO)C(=O)CC2c2ccccc2O1 (stereo not given) | 0 | –
29 | Cc1ccc2c(c1)C1CC(=O)N(CCN3CCOCC3)C(=O)C1=C(N)O2 (stereo not given) | 0 | –
30 | Cc1ccc2c(c1)C1CC(=O)N(CCc3ccc(Cl)cc3Cl)C(=O)C1=C(N)O2 (stereo not given) | 20 | –
31 | Cc1ccc2c(c1)OC(N)=C1C(=O)N(Cc3ccc(N)cc3)C(=O)CC12 (stereo not given) | 0 | –
32 | COc1ccc2c(c1)OC(N)=C1C(=O)N(Cc3ccc(N)cc3)C(=O)CC12 (stereo not given) | 0 | –
33 | Cc1ccc2c(c1)C1CC(=O)N(Cc3cccnc3)C(=O)C1=C(N)O2 (stereo not given) | 0 | –
34 | Cc1ccc2c(c1)OC(N)=C1C(=O)N(Cc3ccncc3)C(=O)CC12 (stereo not given) | 0 | –
35 | COc1ccc2c(c1)OC(N)=C1C(=O)N(Cc3ccncc3)C(=O)CC12 (stereo not given) | 0 | –
36 | CCOc1ccc2c(c1)OC(N)=C1C(=O)N(Cc3cccnc3)C(=O)CC12 (stereo not given) | 10 | –
37 | Cc1ccc2c(c1)C1CC(=O)N(CCc3cccs3)C(=O)C1=C(N)O2 (stereo not given) | 10 | –
38 | Cc1ccc2c(c1)OC(N)=C1C(=O)N(CCc3c[nH]c4ccccc34)C(=O)CC12 (stereo not given) | 55 | inhibition [3]: Active; TDI [4]: inactive; IC50 [2]: 6.2 µM; inhibition [5]: Active

Row | SMILES | inhibition [1] [%] | also measured
39 | CCOc1ccc2c(c1)OC(N)=C1C(=O)N(CCc3ccc(Cl)cc3Cl)C(=O)CC12 (stereo not given) | 30 | –
40 | CCN(CC)CCCN1C(=O)CC2C(=C(N)Oc3ccc(C)cc32)C1=O (stereo not given) | 0 | –
41 | COc1ccc2c(c1)OC(N)=C1C(=O)N(CCCN3CCOCC3)C(=O)CC12 (stereo not given) | 0 | –
42 | NC1=C2C(=O)N(Cc3ccc(N)cc3)C(=O)CC2c2ccc(OCc3ccc(Cl)cc3)cc2O1 (stereo not given) | 45 | –
43 | NC1=C2C(=O)N(Cc3ccc(N)cc3)C(=O)CC2c2ccccc2O1 (stereo not given) | 0 | –
44 | COc1ccc2c(c1)OC(N)=C1C(=O)N(CCCN(C)C)C(=O)CC12 (stereo not given) | 0 | –
45 | NC1=C2C(=O)N(Cc3ccco3)C(=O)CC2c2ccccc2O1 (stereo not given) | 0 | –
46 | CCCCCCCCCCCCN1C(=O)CC2C(=C(N)Oc3ccc(C)cc32)C1=O (stereo not given) | 50 | –
47 | CCOc1ccc2c(c1)OC(N)=C1C(=O)N(Cc3ccc(N)cc3)C(=O)CC12 (stereo not given) | 0 | –
48 | CCCCCCCCCCCCN1C(=O)CC2C(=C(N)Oc3ccccc32)C1=O (stereo not given) | 60 | IC50 [6]: 13.8 µM; TDI [4]: inactive; IC50 [2]: 18 µM; inhibition [7]: Active; IC50 [8]: 13.5 µM
49 | NC1=C2C(=O)N(CCc3c[nH]c4ccccc34)C(=O)CC2c2ccc(OCc3ccc(Cl)cc3)cc2O1 (stereo not given) | 70 | IC50 [2]: 8 µM
50 | C#CCN1C(=O)CC2C(=C(N)Oc3cc(C)ccc32)C1=O (stereo not given) | 0 | –
51 | CCOc1ccc2c(c1)OC(N)=C1C(=O)N(CCCN3CCOCC3)C(=O)CC12 (stereo not given) | 0 | –
52 | CC(C)CN1C(=O)CC2C(=C(N)Oc3cc(OCc4ccc(Cl)cc4)ccc32)C1=O (stereo not given) | 40 | –
53 | CCCCCCCCCCCCN1C(=O)CC2C(=C(N)Oc3cc(OCc4ccc(Cl)cc4)ccc32)C1=O (stereo not given) | 80 | IC50 [2]: 7.1 µM
54 | CCCCCCCCCCCCN1C(=O)CC2C(=C(N)Oc3cc(OCC)ccc32)C1=O (stereo not given) | 60 | IC50 [2]: 21 µM
55 | Cc1ccc2c(c1)C1CC(=O)N(Cc3ccncc3)C(=O)C1=C(N)O2 (stereo not given) | 0 | –
56 | Cc1ccc2c(c1)OC(N)=C1C(=O)N(CCCN(C)C)C(=O)CC12 (stereo not given) | 0 | –
57 | CCOCCN1C(=O)CC2C(=C(N)Oc3cc(OCC)ccc32)C1=O (stereo not given) | 0 | –

Source: ChEMBL document CHEMBL4184273, “Discovery of chromenes as inhibitors of macrophage migration inhibitory factor” (Bioorg Med Chem, 2018)
